Source: paper PMC7161550 (British Journal of Pharmacology, 2020)

How the values were obtained:
[1] = Protein binding to cell homogenates; type: in vitro ADME; settings: 500 μg·ml^−1 of protein
[2] = type: in vivo; settings: rat, 10 mg·kg^−1 p.o.
[3] = target: CYP1A2 (Homo sapiens, UniProt P05177); assay: CYP inhibition, pooled human liver microsomes; type: in vitro ADME; settings: 0.33–99.2 μM, co‐ and pre‐incubation
Method in brief: (§1)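 The rate of metabolite formation was measured; testosterone was one CYP3A4 substrate. Controls: solvent vehicle, enzyme-selective inhibitors, mechanism-based inhibitors. Analysis by HPLC with online radio-detection or LC/MS/MS.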

[4] = target: CYP2A6 (Homo sapiens, UniProt P11509); assay: CYP inhibition, pooled human liver microsomes; type: in vitro ADME; settings: 0.33–99.2 μM, co‐ and pre‐incubation
Method in brief: as §1

[5] = target: CYP2B6 (Homo sapiens, UniProt P20813); assay: CYP inhibition, pooled human liver microsomes; type: in vitro ADME; settings: 0.33–99.2 μM, co‐ and pre‐incubation
Method in brief: as §1

[6] = target: CYP2C8 (Homo sapiens, UniProt P10632); assay: CYP inhibition, pooled human liver microsomes; type: in vitro ADME; settings: 0.33–99.2 μM, co‐ and pre‐incubation
Method in brief: as §1

[7] = target: CYP2C19 (Homo sapiens, UniProt P33261); assay: CYP inhibition, pooled human liver microsomes; type: in vitro ADME; settings: 0.33–99.2 μM, co‐ and pre‐incubation
Method in brief: as §1

[8] = target: CYP2D6 (Homo sapiens, UniProt P10635); assay: CYP inhibition, pooled human liver microsomes; type: in vitro ADME
Method in brief: as §1

[9] = target: CYP2E1 (Homo sapiens, UniProt P05181); assay: CYP inhibition, pooled human liver microsomes; type: in vitro ADME; settings: 0.33–99.2 μM, co‐ and pre‐incubation
Method in brief: as §1

[10] = target: OAT3 (Homo sapiens, UniProt Q8TCC7); assay: Transporter inhibition, probe substrate accumulation; type: in vitro ADME; settings: HEK293 cells stably transfected with OAT3
Method in brief: (§2)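 Inhibition of probe substrate accumulation in transfected cells: CHO‑K1 for OAT1 and OCT1; HEK293 for OAT3, OATP1B1 and OATP1B3; MDCKII for OCT2, MATE1 and MATE2‑K. Each transporter's activity was confirmed with a positive control substrate or inhibitor.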

[11] = target: OCT1 (Homo sapiens, UniProt O15245); assay: as above; type: in vitro ADME; settings: CHO-K1 cells stably transfected with OCT1
Method in brief: as §2

[12] = target: OCT2 (Homo sapiens, UniProt O15244); assay: as above; type: in vitro ADME; settings: MDCKII cells stably transfected with OCT2
Method in brief: as §2

[13] = target: MATE1 (Homo sapiens, UniProt Q96FL8); assay: as above; type: in vitro ADME; settings: MDCKII cells stably transfected with MATE1
Method in brief: as §2

[14] = target: human OAT1 (Homo sapiens, UniProt Q4U2R8); assay: as above; type: in vitro ADME; settings: 0.033–33.3 μM
Method in brief: as §2

[15] = target: human OATP1B1 (Homo sapiens, UniProt Q9Y6L6); assay: as above; type: in vitro ADME; settings: 0.033–33.3 μM
Method in brief: as §2

[16] = target: T1, BCRP (Homo sapiens, UniProt Q9UNQ0); assay: Bidirectional permeability in MDCKII‐BCRP monolayers; type: in vitro ADME
T1 sequence (Q9UNQ0 1-655): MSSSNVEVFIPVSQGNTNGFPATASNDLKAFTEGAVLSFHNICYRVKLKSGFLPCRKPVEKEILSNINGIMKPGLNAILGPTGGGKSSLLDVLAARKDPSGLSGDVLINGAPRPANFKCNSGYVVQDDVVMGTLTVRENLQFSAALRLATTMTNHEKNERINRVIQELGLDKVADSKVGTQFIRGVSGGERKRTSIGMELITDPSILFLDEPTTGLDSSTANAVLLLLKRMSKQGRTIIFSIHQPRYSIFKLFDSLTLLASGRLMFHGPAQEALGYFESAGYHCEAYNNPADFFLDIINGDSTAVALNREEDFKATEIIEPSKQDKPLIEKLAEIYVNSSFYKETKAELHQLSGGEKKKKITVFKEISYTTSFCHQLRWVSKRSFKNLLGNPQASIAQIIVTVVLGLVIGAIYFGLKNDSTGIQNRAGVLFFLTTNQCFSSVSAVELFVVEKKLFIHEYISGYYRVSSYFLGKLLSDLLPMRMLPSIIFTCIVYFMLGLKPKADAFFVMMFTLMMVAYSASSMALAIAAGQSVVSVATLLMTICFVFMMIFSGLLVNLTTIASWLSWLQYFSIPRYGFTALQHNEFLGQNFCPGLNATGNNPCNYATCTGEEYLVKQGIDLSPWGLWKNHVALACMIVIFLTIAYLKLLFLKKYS
Method in brief: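 Test compound (10 μM) permeability was measured in A–B and B–A directions across MDCKII‑BCRP and parental MDCKII monolayers. 3H‑prazosin (1 μM) served as positive control, with a BCRP inhibitor at 1 μM. Net efflux ratio = ER(BCRP) − ER(MDCKII).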

[17] = target: MDR1 (Homo sapiens, UniProt P08183); assay: Bidirectional permeability in MDCKII‐MDR1 monolayers; type: in vitro ADME
Method in brief: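 Bidirectional (A–B, B–A) permeability of test compound at 10 μM across MDCKII‑MDR1 and parental monolayers. A positive control substrate (5 μM) was included; PSC833 (10 μM) and a second inhibitor (100 μM) served as MDR1 inhibitors. Net efflux ratio = ER(MDR1) − ER(MDCKII).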

[18] = target: CaI‐PLA2 (PLA2G6) (Rattus norvegicus, UniProt P97570); assay: ABPP ex vivo, rat brain after oral BIA 10‐2474; type: in vivo
[19] = system: rat brain; assay: Brain histopathology and behaviour in rats dosed 1 to 28 days; type: in vivo; settings: rat, 10, 30 or 100 mg·kg^−1·day^−1 p.o.
[20] = GLP rat toxicology studies; type: in vivo; settings: 100 mg·kg^−1, assuming brain:plasma ratio of 1:5

Chain of MDR1 (P08183 whole entry): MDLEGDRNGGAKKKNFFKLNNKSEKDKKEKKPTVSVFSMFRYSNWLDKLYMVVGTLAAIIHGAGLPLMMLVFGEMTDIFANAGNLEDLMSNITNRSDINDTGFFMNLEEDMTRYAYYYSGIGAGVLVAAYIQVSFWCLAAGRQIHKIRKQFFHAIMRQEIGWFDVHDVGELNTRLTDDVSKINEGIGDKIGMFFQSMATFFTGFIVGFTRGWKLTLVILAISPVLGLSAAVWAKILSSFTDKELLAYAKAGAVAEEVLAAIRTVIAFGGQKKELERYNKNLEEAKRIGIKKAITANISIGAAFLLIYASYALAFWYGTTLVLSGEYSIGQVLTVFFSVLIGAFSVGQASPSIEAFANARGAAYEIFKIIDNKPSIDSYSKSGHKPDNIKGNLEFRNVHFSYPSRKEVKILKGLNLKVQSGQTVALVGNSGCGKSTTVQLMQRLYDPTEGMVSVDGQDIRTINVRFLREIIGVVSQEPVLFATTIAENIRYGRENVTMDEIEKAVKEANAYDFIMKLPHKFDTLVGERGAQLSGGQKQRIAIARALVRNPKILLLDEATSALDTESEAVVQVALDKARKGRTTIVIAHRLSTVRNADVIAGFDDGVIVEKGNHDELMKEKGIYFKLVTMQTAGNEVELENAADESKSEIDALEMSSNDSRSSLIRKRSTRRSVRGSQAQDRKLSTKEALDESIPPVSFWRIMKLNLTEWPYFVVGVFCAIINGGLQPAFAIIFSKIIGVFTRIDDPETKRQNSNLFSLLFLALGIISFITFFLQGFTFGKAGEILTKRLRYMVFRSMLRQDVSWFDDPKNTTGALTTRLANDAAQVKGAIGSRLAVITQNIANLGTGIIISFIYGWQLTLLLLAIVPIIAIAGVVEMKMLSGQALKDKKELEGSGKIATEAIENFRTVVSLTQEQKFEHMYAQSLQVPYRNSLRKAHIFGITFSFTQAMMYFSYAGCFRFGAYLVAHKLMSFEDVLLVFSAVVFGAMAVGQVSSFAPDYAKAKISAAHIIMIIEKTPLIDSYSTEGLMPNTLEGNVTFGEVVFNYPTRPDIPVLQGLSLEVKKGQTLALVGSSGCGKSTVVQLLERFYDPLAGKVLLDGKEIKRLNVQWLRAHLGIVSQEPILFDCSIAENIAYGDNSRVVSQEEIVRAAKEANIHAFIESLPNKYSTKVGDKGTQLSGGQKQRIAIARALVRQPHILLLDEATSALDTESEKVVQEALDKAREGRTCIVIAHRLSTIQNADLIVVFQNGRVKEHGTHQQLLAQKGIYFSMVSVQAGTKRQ
Chain of CYP2D6 (P10635 whole entry): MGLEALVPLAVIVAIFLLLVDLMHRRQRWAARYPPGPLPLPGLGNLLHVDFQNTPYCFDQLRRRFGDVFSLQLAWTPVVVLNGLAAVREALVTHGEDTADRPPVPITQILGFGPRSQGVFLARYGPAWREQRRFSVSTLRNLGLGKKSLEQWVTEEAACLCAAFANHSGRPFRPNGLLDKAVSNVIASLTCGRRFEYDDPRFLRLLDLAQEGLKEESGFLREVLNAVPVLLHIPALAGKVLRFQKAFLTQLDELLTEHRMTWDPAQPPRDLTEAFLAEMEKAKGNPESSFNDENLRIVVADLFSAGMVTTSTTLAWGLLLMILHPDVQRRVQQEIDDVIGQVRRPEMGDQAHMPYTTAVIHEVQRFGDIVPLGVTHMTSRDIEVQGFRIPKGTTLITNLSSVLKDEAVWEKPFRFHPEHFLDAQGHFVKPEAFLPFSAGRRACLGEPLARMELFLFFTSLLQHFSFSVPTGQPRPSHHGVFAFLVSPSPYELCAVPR
Chain of CaI‐PLA2 (PLA2G6) (P97570 whole entry): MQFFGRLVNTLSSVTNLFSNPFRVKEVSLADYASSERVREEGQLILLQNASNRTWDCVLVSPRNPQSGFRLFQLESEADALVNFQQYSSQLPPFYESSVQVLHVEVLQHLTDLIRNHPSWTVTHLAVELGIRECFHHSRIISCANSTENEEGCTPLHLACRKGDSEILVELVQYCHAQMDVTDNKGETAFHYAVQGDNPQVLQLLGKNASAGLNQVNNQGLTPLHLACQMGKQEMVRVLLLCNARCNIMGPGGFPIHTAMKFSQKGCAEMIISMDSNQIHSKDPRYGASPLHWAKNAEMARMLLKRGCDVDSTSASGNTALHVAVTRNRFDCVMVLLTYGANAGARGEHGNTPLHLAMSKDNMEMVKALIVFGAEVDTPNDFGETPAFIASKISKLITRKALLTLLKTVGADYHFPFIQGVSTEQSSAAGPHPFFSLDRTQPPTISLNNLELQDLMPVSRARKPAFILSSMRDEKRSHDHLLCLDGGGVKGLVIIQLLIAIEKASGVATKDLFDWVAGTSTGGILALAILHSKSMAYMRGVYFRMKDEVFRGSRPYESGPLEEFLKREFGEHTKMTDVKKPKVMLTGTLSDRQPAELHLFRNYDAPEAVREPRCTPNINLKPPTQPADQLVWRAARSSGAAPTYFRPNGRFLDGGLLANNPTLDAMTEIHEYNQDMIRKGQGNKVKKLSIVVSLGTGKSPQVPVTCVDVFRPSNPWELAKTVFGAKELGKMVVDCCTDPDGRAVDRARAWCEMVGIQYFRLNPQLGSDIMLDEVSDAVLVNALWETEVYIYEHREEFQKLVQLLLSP
Chain of CYP2C19 (P33261 whole entry): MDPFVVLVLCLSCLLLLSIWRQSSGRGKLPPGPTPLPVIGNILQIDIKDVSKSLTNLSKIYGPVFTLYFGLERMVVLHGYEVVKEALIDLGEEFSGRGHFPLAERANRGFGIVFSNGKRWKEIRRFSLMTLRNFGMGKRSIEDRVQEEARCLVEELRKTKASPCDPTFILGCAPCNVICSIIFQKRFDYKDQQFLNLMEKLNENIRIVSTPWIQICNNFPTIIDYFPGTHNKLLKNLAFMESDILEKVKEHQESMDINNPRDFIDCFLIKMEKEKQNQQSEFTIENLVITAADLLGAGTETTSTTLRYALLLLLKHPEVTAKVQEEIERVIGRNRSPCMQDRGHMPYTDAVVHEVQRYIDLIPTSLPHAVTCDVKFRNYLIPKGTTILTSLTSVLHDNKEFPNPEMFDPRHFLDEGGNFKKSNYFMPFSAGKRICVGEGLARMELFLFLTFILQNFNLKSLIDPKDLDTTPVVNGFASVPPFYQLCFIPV
Chain of CYP2A6 (P11509 whole entry): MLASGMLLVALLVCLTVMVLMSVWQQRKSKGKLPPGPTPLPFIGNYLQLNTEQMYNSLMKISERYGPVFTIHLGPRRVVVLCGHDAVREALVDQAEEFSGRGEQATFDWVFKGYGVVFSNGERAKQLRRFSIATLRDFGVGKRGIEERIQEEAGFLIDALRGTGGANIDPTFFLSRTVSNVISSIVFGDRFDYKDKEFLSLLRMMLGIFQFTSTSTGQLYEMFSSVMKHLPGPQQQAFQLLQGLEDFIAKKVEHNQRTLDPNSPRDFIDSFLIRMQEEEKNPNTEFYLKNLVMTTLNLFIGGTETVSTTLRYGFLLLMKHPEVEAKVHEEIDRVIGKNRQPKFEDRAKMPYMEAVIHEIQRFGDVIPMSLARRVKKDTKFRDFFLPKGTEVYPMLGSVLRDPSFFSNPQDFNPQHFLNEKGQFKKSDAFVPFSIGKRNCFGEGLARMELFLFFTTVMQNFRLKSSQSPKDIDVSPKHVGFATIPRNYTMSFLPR
Chain of human OATP1B1 (Q9Y6L6 whole entry): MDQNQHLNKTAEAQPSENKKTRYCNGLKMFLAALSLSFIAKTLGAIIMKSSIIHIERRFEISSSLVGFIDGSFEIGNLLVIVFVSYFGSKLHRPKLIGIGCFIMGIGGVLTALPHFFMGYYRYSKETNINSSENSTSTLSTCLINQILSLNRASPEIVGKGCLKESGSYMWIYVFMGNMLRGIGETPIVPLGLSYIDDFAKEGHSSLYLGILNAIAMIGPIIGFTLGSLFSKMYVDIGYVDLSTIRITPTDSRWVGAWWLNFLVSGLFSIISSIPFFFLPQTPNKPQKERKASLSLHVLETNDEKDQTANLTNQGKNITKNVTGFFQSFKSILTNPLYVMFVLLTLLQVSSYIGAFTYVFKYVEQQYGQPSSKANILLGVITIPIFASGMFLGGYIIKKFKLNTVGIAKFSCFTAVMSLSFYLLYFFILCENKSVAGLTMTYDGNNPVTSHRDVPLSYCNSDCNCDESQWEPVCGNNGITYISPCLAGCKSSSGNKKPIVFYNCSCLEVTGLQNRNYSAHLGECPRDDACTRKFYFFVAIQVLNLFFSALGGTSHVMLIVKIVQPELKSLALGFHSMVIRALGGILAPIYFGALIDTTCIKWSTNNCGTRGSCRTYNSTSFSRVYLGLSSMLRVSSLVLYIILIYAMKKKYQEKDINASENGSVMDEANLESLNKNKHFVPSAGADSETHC
Chain of CYP2B6 (P20813 whole entry): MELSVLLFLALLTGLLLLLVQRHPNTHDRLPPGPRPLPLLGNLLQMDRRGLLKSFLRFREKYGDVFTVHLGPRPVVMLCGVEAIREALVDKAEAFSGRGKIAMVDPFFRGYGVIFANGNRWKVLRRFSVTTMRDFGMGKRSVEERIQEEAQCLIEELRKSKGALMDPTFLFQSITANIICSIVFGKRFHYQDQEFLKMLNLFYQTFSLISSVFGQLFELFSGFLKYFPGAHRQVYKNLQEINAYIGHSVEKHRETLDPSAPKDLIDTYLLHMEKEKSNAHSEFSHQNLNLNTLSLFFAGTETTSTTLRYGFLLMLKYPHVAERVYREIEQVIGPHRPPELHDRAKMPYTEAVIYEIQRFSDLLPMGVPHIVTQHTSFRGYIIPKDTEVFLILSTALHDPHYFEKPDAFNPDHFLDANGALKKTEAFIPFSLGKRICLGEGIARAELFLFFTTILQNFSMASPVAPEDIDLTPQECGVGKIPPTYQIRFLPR

O=C(Nc1cccnn1)N1CCC(=Cc2cccc(Oc3ccc(C(F)(F)F)cn3)c2)CC1 [PF‐04457845]
mean % free fraction ± SD [1]: 28.0 ± 3.9%

CN(C(=O)n1cnc(-c2ccc[n+]([O-])c2)c1)C1CCCCC1 [BIA 10‐2474, 3‐(1‐(cyclohexyl (methyl)carbamoyl)‐1H‐imidazol‐4‐yl)pyridine 1‐oxide]
level in all brain sections ([2]; 24 hr after acute and 24, 48 and 72 hr after chronic administration): < 50 ng·g^−1 of tissue | brain levels, acute versus repeated oral administration ([2]; any brain region and time point): no significant differences | inhibitory effect on CY1A2 [3]: did not exhibit any inhibitory effects | inhibitory effect on CYP2A6 [4]: did not exhibit any inhibitory effects | inhibitory effect on CYP2B6 [5]: did not exhibit any inhibitory effects | inhibitory effect on CYP2C8 [6]: did not exhibit any inhibitory effects | inhibitory effect on CYP2C19 [7]: did not exhibit any inhibitory effects | inhibition of CYP2D6 ([8]; co‐incubation): minor inhibition | inhibition of CYP2D6 ([8]; pre‐incubation with BIA 10‐2474): no effect | inhibitory effect on CYP2E1 [9]: did not exhibit any inhibitory effects | inhibition [10]: 34% | inhibition at 10 μg·ml^−1 [11]: 26% | inhibition at 10 μg·ml^−1 [12]: 25% | inhibition at 10 μg·ml^−1 [13]: 24% | effect on OAT1‐mediated probe substrate accumulation [14]: did not influence | effect on OATP1B1‐mediated probe substrate accumulation [15]: did not influence | efflux ratio ([16]; highest observed net efflux ratio (ERBCRP‐ERMDCKII), 10 and 1 μM): 5.7 | efflux ratio ([16]; net ER, MDCKII‐BCRP, without inhibitor): 4.95 | efflux ratio ([16]; with Ko143 1 μM, net ER, MDCKII‐BCRP, with 1 μM of Ko143): 0.03 | efflux ratio ([17]; MDCK-MDR1, highest observed net efflux ratio (ERMDR1‐ERMDCKII)): 2.24 | efflux ratio at 10 μM ([17]; MDCK-MDR1, net ER, MDCKII‐MDR1, without inhibitor): 1.45 | rats in which PLA2g6 was completely inhibited ([18]; 30 mg·kg^−1): four out of six rats | rats in which PLA2g6 was completely inhibited ([18]; 100 mg·kg^−1): three out of six rats | brain histopathology [19]: no abnormalities | overt behavioural abnormalities during treatment [19]: none of the animals used in this study showed any overt behavioural abnormalities | maximum brain concentrations (suggested) [20]: around 20 μM
